For 14 molecules, selectivity ratio, IC50 and CC50 results are on record in ChEMBL document CHEMBL3826907, “Design, synthesis and anti-P. falciparum activity of pyrazolopyridine-sulfonamide derivatives” (Bioorg Med Chem, 2016).

A short description of series [1]: Selectivity index, ratio of MLD50 for african green monkey BGM cells to IC50 for chloroquine/sulfadoxine-resistant Plasmodium falciparum W2. It counts as toxicity, cell-based. Particulars: read-out: Selectivity Index. A digest of the protocol:
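Selectivity index calculated from the BGM MLD50 (24 h MTT, 570 nm, non-linear regression) and the W2 IC50 (72 h HRPII ELISA in A+ erythrocytes).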

In series [2] the test system is Plasmodium falciparum. The experiment in a line: Antimalarial activity against chloroquine/sulfadoxine-resistant Plasmodium falciparum W2 infected in human A+ erythrocytes assessed as reduction in parasite growth after 72 hrs by HRP2 detection based ELISA. The class given is functional, organism-based. The note with it: W2, 72 h. The essentials:
(§1)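 P. falciparum W2 cultured in human A+ erythrocytes in RPMI 1640 with human serum, sorbitol-synchronized to rings. Parasitemia 0.05%, hematocrit 1.5%. […] Three freeze-thaw cycles, then HRPII sandwich ELISA read at 450 nm. IC50 from non-linear regression dose–response curves, three separate experiments (±SD).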

The nature of series [3]: Cytotoxicity against african green monkey BGM cells after 24 hrs by MTT assay. It counts as cell-based. The note with it: chlorocebus aethiops, read-out: MLD50. A digest of the protocol:
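MTT (3 mg/mL) was added, the supernatant was removed after 3 h, and the dye was dissolved in DMSO. Read at 570 nm. MLD50 (minimal lethal dose for 50% of cells) taken from non-linear regression dose–response curves.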

The subject of series [4] is Plasmodium falciparum. The experiment in a line: Antimalarial activity against chloroquine-resistant Plasmodium falciparum W2. It counts as functional, organism-based. The essentials:
as §1

Series [5] concerns Plasmodium falciparum. The experiment in a line: Antimalarial activity against chloroquine-resistant and mefloquine-sensitive Plasmodium falciparum W2 infected in human A+ erythrocytes after 72 hrs by HRP2 detection based ELISA. The class given is functional, organism-based. The note with it: W2, 72 h. The essentials: as §1

Each structure is given as a SMILES string. pIC50: −log10 of the molar value. Some results are limits rather than exact numbers.

Consider `COc1ccc(S(=O)(=O)NCCCCNc2c(C#N)cnc3c2cnn3-c2ccccc2)cc1`, for which the selectivity ratio in series [1] came out at 99.6. The pIC50 with Plasmodium falciparum [2] is 5.30. The CC50 at 24 h in series [3] came to 498 µM.

On to `N#Cc1cnc2c(cnn2-c2ccccc2)c1NCCCCN`, for which the selectivity ratio in series [1] is 101. Further, the pIC50 in the series with Plasmodium falciparum [2] was 5.30. For the same molecule, the CC50 at 24 h in series [3] amounted to 503 µM.

On to `CCOC(=O)c1cnc2c(cnn2-c2ccccc2)c1NCCCCNS(=O)(=O)c1ccccc1`, for which, in series [1], the selectivity ratio was 126. Also, in the series on Plasmodium falciparum [2], the pIC50 is 5.19. The CC50 at 24 h in series [3] was determined as 822 µM.

Regarding `N#Cc1cnc2c(cnn2-c2ccccc2)c1NCCCCNS(=O)(=O)c1ccccc1`, the selectivity ratio in series [1] stood at 59. The pIC50 in the series with Plasmodium falciparum [2] was 5.38. The CC50 at 24 h in series [3] was 248 µM.

`CCOC(=O)c1cnc2c(cnn2-c2ccccc2)c1NCCCCNS(=O)(=O)c1ccc(OC)cc1`: the selectivity ratio in series [1] was determined as 107. Also, in the series with Plasmodium falciparum [2], the negative logarithm of the IC50 (pIC50) is 5.03. Further, the CC50 at 24 h in series [3] turned out to be 995 µM.

In the series on Plasmodium falciparum [4], `O=Cc1cn(-c2ccnc3cc(Cl)ccc23)nn1` showed a negative-log IC50 (pIC50) of 5.85.

In the case of `CCOC(=O)c1cnc2c(cnn2-c2ccccc2)c1NCCCCNS(=O)(=O)c1ccc(Cl)cc1`, the selectivity ratio in series [1] is more than 278. For the same molecule, the pIC50 in the series on Plasmodium falciparum [2] is 5.44. The CC50 at 24 h in series [3] was more than 1000 µM.

On to `Cc1ccc(S(=O)(=O)NCCCCNc2c(C#N)cnc3c2cnn3-c2ccccc2)cc1`, for which, in series [1], the selectivity ratio was determined as 189. Also, the pIC50 in the series with Plasmodium falciparum [2] was 5.44. Also, the CC50 at 24 h in series [3] was found to be 682 µM.

For `N#Cc1cnc2c(cnn2-c2ccccc2)c1NCCCCNS(=O)(=O)c1ccc(Cl)cc1`, in series [1], the selectivity ratio was 55.7. Besides, in the series with Plasmodium falciparum [2], the negative-log IC50 (pIC50) is 5.12. In addition, the CC50 at 24 h in series [3] was found to be 418 µM.

In the case of `N#Cc1cnc2c(cnn2-c2ccccc2)c1NCCCCNS(=O)(=O)c1ccc(F)cc1`, in series [1], the selectivity ratio worked out at 54.6. Besides, the pIC50 with Plasmodium falciparum [2] is 5.03. Moreover, in series [3], the CC50 at 24 h was 508 µM.

Regarding `CCOC(=O)c1cnc2c(cnn2-c2ccccc2)c1NCCCCNS(=O)(=O)c1ccc(F)cc1`, the selectivity ratio in series [1] is 241. The pIC50 in the series on Plasmodium falciparum [2] was 5.39. For the same molecule, in series [3], the CC50 at 24 h turned out to be 993 µM.

With `CCOC(=O)c1cnc2c(cnn2-c2ccccc2)c1NCCCCNS(=O)(=O)c1ccc(C)cc1`, the selectivity ratio in series [1] amounted to 172. In addition, the pIC50 in the series with Plasmodium falciparum [2] was 5.46. The CC50 at 24 h in series [3] is 596 µM.

`Cc1cc(Nc2ccc3ccccc3c2)n2nc(C(F)(F)F)nc2n1` had a pIC50 in the series on Plasmodium falciparum [5] of 7.64.

In the case of `COc1ncnc(NS(=O)(=O)c2ccc(N)cc2)c1OC` [SULFADOXINE], in series [1], the selectivity ratio was 20.7. Besides, the pIC50 with Plasmodium falciparum [2] was 4.82. In series [3], the CC50 at 24 h is 310 µM.
